TRPC6 activator: activators of mouse TRPC6 channel. Q61143. HEK293-TRPC6 membrane potential dye fluorescence; hits give high values. B-score at 10 µM. actives 0.13% (n = 310,000);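 active means B-score of the integrated fluorescence ratio above library mean plus 3 SD, and starting fluorescence ratio within library mean plus 5 SD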;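 further: higher score means more depolarization so channel activation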
Target sequence (Q61143 whole entry, looked up): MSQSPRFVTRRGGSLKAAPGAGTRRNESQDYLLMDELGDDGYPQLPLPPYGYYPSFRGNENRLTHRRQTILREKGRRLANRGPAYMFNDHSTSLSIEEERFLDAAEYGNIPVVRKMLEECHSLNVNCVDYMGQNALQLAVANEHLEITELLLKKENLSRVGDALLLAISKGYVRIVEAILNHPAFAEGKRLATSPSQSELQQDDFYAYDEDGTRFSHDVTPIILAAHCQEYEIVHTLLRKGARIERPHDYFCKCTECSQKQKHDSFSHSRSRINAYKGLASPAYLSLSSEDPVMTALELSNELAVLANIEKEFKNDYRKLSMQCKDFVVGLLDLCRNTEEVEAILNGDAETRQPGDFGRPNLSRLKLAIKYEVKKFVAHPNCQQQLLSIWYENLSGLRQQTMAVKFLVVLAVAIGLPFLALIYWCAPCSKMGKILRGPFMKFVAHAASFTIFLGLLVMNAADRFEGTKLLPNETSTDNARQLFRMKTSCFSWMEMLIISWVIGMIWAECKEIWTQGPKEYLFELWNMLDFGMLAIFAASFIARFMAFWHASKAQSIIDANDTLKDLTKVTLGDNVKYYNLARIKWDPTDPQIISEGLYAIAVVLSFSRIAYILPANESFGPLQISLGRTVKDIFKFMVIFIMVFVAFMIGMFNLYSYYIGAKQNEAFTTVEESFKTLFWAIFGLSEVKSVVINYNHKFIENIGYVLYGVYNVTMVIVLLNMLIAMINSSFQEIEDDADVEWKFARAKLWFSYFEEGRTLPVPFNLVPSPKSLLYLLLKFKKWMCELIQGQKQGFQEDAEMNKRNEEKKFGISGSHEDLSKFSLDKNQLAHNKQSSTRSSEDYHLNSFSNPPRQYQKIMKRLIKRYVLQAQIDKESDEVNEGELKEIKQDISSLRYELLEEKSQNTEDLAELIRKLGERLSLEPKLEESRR
TRPC6 inh: inhibitors of mouse TRPC6 channel | B-score at 10 µM | actives 1.1% (n = 310,000) | AID 2553 | HEK293-TRPC6, membrane potential dye, ACh-evoked depolarization; hits give low values | Q61143;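 active means B-score under library mean minus 3 SD, initial fluorescence not abnormally high, positive integrated signal ratio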;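 further: B-score derived from integrated fluorescence ratio over the kinetic read; more negative B-score means stronger inhibition of depolarization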
TRPC4 PAM: allosteric potentiators of mouse TRPC4 channel. HEK293 TRPC4beta/mu-opioid, DAMGO EC20, Fluo-4 Ca2+ flux; hits give high values. B-score at 10 µM. actives 0.42% (n = 310,000). AID 2227;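 active means B-score of calcium response area above 5 SD of library B-scores, with initial fluorescence ratio within 5 SD of library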;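 further: B-score of integrated fluorescence ratio over time as area under calcium response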
TRPC4 act: opens the mouse TRPC4 cation channel | Q9QUQ5 | HEK293 TRPC4beta/mu-opioid, Fluo4 calcium fluorescence; hits give high values | B-score at 10 µM | actives 0.49% (n = 310,000);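 active means B-score above 5 SD of library B-scores, and initial fluorescence ratio not above library mean plus 5 SD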;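 further: positive B-score marks a calcium rise read as TRPC4 activation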
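Material: TRPC4beta and mu-opioid receptor HEK293 stable cells | Incubation: 45 min room-temperature Fluo4 loading, 110 s read | Detection: Kinetic Fluo4 calcium fluorescence | Measure: Integrated baseline-normalised fluorescence ratio, converted to per-well B score | Benchmarks: Low control buffer alone, high control maximal DAMGO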
TRPC4 block: TRPC4 (mouse) channel inhibition; HEK293 TRPC4beta/mu-opioid, DAMGO-evoked Fluo4 calcium flux; hits give low values; B-score at 10 µM; actives 0.39% (n = 300,000); AID 2247;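 active means B-score over 3 SD under the library average, no early fluorescence shift, positive overall ratio signal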
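test system = HEK293 cells with stable TRPC4beta plus mu-opioid receptor expression | detection = Fluo4 Ca2+ flux fluorescence | read-out = integrated fluorescence ratio relative to baseline, converted to per-well B score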
TRPC4 sel inh 2: second selectivity test of TRPC6 inhibitors: effect on mouse TRPC4; actives 42% (n = 920); shares compounds with TRPC6 inh; HEK293 TRPC4/MOR, membrane potential dye fluorescence; channel activated by saturating DAMGO dose; inhibition, % at 10 µM;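 active means compounds whose fluorescence signal differed from control wells by over 3 SD, either direction, in both duplicate plates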
TRPC4 spec: tests whether TRPC6 inhibitors also affect mouse TRPC4. shares compounds with TRPC6 inh. HEK293 TRPC4/mu-opioid, membrane potential fluorescence. activity change, negative = inhibition, % at 10 µM. actives 61% (n = 920). AID 2777;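 active means rise or fall in signal beyond 3 SD of buffer-only wells in both replicate plates, either sign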;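 further: integrated kinetic ratio of fluorescence range over baseline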
HEK293 MPD ctr 2-1: parental HEK293 nonspecific activity of TRPC6 inhibitors, second screen; AID 2779; parental HEK293 membrane potential dye fluorescence; maximal acetylcholine challenge after compound addition; signal change vs control, % at 10 µM; shares compounds with TRPC6 inh; actives 31% (n = 920);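 active means membrane potential signal moving either way by over 3 SD of the maximum-effect control, in both duplicate plates, meaning non-specific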
HEK293 MPD ctr-1: parental HEK293 nonspecific activity of TRPC6 inhibitors; AID 2780; membrane potential signal change, % at 10 µM; parental HEK293 membrane potential dye fluorescence; actives 60% (n = 920); shares compounds with TRPC6 inh;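 active means membrane potential signal shifting up or down by more than 3 SD of buffer-only wells, on both duplicate plates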
HEK293 MPD ctr-2: parental HEK293 nonspecific activity of TRPC6 modulators; shares compounds with TRPC6 inh; membrane potential dye fluorescence; membrane potential signal change, % at 10 µM; actives 51% (n = 2,400); AID 488924;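 active means membrane potential signal moves up or down beyond 5 SD from buffer-only wells, on both duplicate plates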
HEK293 MPD ctr 2-2: parental HEK293 nonspecific activity of TRPC6 modulators, second screen; shares compounds with TRPC6 inh; membrane potential dye fluorescence; after compound, maximal acetylcholine stimulation; inhibition, % at 10 µM; actives 14% (n = 2,400);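 active means membrane potential signal drops by more than 5 SD from the mean control signal, in both duplicate plates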;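 further: plate controls were acetylcholine ECmax control wells for no effect and buffer only wells for full effect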
TRPC4/MOR mod: tests whether TRPC6 modulators also affect mouse TRPC4. shares compounds with TRPC6 inh. HEK293 TRPC4/mu-opioid, membrane potential fluorescence. percent change from control (negative = decrease, positive = increase), % at 10 µM. actives 69% (n = 2,400). AID 488927;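 active means membrane potential signal moved up or down beyond 5 SD of buffer control wells, in both duplicate plates, actives on both sides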;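 further: plate controls were assay buffer wells for no effect and DAMGO maximal-effect wells for full effect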
TRPC4 ctr inh 2: second selectivity test of TRPC6 modulators against mouse TRPC4. shares compounds with TRPC6 inh. HEK293 TRPC4/mu-opioid, membrane potential dye fluorescence; stimulated with maximal-effect DAMGO. inhibition, % at 10 µM. actives 55% (n = 2,400);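 active means drop in membrane potential signal beyond 5 SD of the control wells in both duplicate plates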;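 further: TRPC4 counter screen for TRPC6 hits run under conditions tuned for TRPC6 not TRPC4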
TRPC6 inh conf: confirmation of mouse TRPC6 inhibitors | shares compounds with TRPC6 inh | HEK293-TRPC6, membrane potential dye, ACh-evoked depolarization | inhibition, % at 10 µM | actives 43% (n = 3,300);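 active means fluorescence ratio falls more than 5 SD below the full-stimulation control mean, in both duplicate runs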;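 further: integrated fluorescence ratio of peak minus minimum over baseline after agonist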
TRPC6 act conf: mouse TRPC6 activator confirmation; shares compounds with TRPC6 inh; HEK293-TRPC6 membrane potential dye fluorescence, FDSS; activation, % at 10 µM; actives 11% (n = 2,800); AID 488961;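 active means ratio signal rise beyond 5 SD above unstimulated control wells' mean, seen in both duplicate runs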;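 further: plate controls were buffer EC0 wells for no effect and acetylcholine ECmax response for full effect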
Numbers without * were called inactive; i = inactive; / = no result given; ! = not confirmed by another sample. Sampled rows, rich in hits. Any-hit rate of the full collection: about 2.3%.

SMILES | TRPC6 activator | TRPC6 inh | TRPC4 PAM | TRPC4 act | TRPC4 block | TRPC6 inh conf | TRPC6 act conf | others
Cc1cc(C)c2nc(N(CCCN(C)C)C(=O)c3ccc4c(c3)OCCO4)sc2c1 | i | -8.2* | i | i | i | i | i | TRPC4 sel inh 2=i;TRPC4 spec=i;HEK293 MPD ctr 2-1=i;HEK293 MPD ctr-1=0.4%*
COC(=O)c1cc2c(=O)c3ccccc3oc2nc1C | i | i | i | i | i | / | /
CCCCC(=O)Nc1cc(N(C)C)nc2ccccc12 | i | i | i | i | i | / | /
O=C(c1ccc(Oc2cc(Cl)cc(Cl)c2)o1)N1CCCCC1 | i | -5.6* | i | i | i | i | i | HEK293 MPD ctr-2=i;HEK293 MPD ctr 2-2=i;TRPC4/MOR mod=i;TRPC4 ctr inh 2=i
Cc1ccc(S(=O)(=O)N(C)C)cc1NC(=O)COC(=O)COc1ccc2c(c1)CCC2 | i | i | i | i | i | / | /
Cc1cc(N)c(C)c([N+](=O)[O-])c1C | i | i | i | i | i | / | /
Nc1nc(N2CCN(C/C=C/c3ccccc3)CC2)nc2ccccc12 | i | -6.7* | i | i | i | 88%* | i | TRPC4 sel inh 2=18%*;TRPC4 spec=-21%*;HEK293 MPD ctr 2-1=i;HEK293 MPD ctr-1=i
COc1cnc(-c2ccccn2)nc1N(C)C | i | -5.2* | i | i | i | i | i | HEK293 MPD ctr-2=-76%*;HEK293 MPD ctr 2-2=i;TRPC4/MOR mod=-16%*;TRPC4 ctr inh 2=i
Cc1nc(NC(=O)CSc2nnnn2Cc2ccccc2)sc1C | i | i | i | i | i | / | /
Fc1ccccc1CNCCC(Cc1ccccc1)c1ccc2c(c1)OCO2 (stereo not drawn) | i | -6.3* | i | 70* | -8* | i | / | HEK293 MPD ctr-2=119%*;HEK293 MPD ctr 2-2=i;TRPC4/MOR mod=48%*;TRPC4 ctr inh 2=69%*
C=C(C)CSc1nc2sc3c(c2c(=O)n1C1CCCCC1)CCN(C)C3 | i | -7.5* | i | i | i | i | i | HEK293 MPD ctr-2=i;HEK293 MPD ctr 2-2=i;TRPC4/MOR mod=-20%*;TRPC4 ctr inh 2=i
O=C1C2C3CCC(CC3)C2C(=O)N1c1ccccc1 (stereo not drawn) | i | i | i | i | i | / | /
COCc1ccc(CN2CCC(C(=O)Nc3cccc(-c4cccc(Cl)c4)c3)CC2)o1 | i | i | i | i | i | / | /
Cc1nn2c(NCCCN(C)C)c3c(nc2c1-c1ccccc1)CCC3 | i | -7.9* | i | i | i | i | i | HEK293 MPD ctr-2=-167%*;HEK293 MPD ctr 2-2=i;TRPC4/MOR mod=-30%*;TRPC4 ctr inh 2=55%*
COc1ccccc1N1CCN(Cc2cnc3ccc(Cl)cn23)CC1 | i | i | i | i | i | / | /
CCOC(=O)N1CCC(c2cc(=O)n3[nH]cc(C(=O)OC)c3n2)CC1 | i | i | i | i | i | / | /
Cc1ccc(C(=O)Nc2ccc(N3CCOCC3)nc2N2CCOCC2)cc1 | i | i | i | i | i | / | /
CSCc1cc(N(C)c2ccccc2)nc(-c2ccccn2)n1 | i | -7.2* | i | i | i | i | i | TRPC4 sel inh 2=i;TRPC4 spec=i;HEK293 MPD ctr 2-1=i;HEK293 MPD ctr-1=i
COC(=O)c1ccccc1NC(=O)c1cc[n+](C)cc1 | i | -5.8* | i | i | i | i | i | HEK293 MPD ctr-2=-200%*;HEK293 MPD ctr 2-2=i;TRPC4/MOR mod=-33%*;TRPC4 ctr inh 2=i
CCN(Cc1ccncc1)C(=S)Nc1ccccc1 | i | i | i | i | i | / | /
CCCCOC(=O)c1ccc(NC(=O)COC(=O)C2CSC3(C)CCC(=O)N23)cc1 (stereo not drawn) | i | -5.7* | i | i | i | 75%* | / | HEK293 MPD ctr-2=i;HEK293 MPD ctr 2-2=i;TRPC4/MOR mod=i;TRPC4 ctr inh 2=i
O=C(O)Cn1c(O)c(C=Nc2ccccc2)sc1=S | i | -12*! | i | i | i | i | i | TRPC4 sel inh 2=i;TRPC4 spec=i;HEK293 MPD ctr 2-1=i;HEK293 MPD ctr-1=i
Cc1ccc2[nH]c(C)c(/C=C/c3cc[n+](C)cc3)c2c1 | i | i | i | i | i | / | /
Cc1nnc(C)c2c(C)n(C(C)c3ccccc3)c(C)c12 (stereo not drawn) | i | i | i | i | i | / | /
CCOC(=O)C1(Cc2cccc(F)c2)CCN(C(=O)COC)CC1 | i | i | i | i | i | / | /
CS(=O)(=O)N1CCCC(C(=O)N2CCN(c3cccc(Cl)c3)CC2)C1 (stereo not drawn) | i | i | i | i | i | / | /
Fc1cccc(Cl)c1C1Nc2cccc3cccc(c23)N1 | i | i | i | i | i | / | /
CN1CCN(C(CNC(=O)C(=O)Nc2ccc3c(c2)OCO3)c2ccc(F)cc2)CC1 (stereo not drawn) | i | -6* | i | i | i | 39%* | i | HEK293 MPD ctr-2=100%*;HEK293 MPD ctr 2-2=i;TRPC4/MOR mod=12%*;TRPC4 ctr inh 2=i
COc1cc(/C=C/C(=O)OCC(=O)N2CCCc3ccccc32)ccc1OC(F)F | i | i | i | i | i | / | /
